Measurements taken from ChEMBL document CHEMBL1687874, “Anti-tubercular agents. Part 6: synthesis and antimycobacterial activity of novel arylsulfonamido conjugated oxazolidinones” (Eur J Med Chem, 2011).
pIC50: −log10 of the molar value. Converted amounts (≈) assume the structure as drawn.

Assays:
[1] = test system: Mycobacterium tuberculosis; test: Antimycobacterial activity against Mycobacterium tuberculosis H37Rv after 3 to 4 weeks by microplate alamar blue assay; format: functional
[2] = Selectivity index, ratio of IC50 for human HFF cells to MIC for Mycobacterium tuberculosis H37Rv; format: functional
Procedure, shortened: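 SI computed as IC50 on HFF cells (24 h MTT) divided by MIC against M. tuberculosis H37Rv (3–4 week microdilution, […]).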

HFF = test: Cytotoxicity against human HFF cells after 24 hrs by MTT assay; format: cell-based
Procedure, shortened: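 Human foreskin fibroblasts in DMEM with 10% FCS exposed to test material for 24 h at 37 °C in CO2 incubator. MTT then added, 3 h further at 37 °C. Formazan read at 565 nm; percent cytotoxicity relative to untreated cells, reported as IC50.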

SMILES | MIC [1] [µg/mL] | Selectivity Index [2] | pIC50 (HFF)
CN1C(NC[C@H]2CN(c3ccc(N4CCOCC4)c(F)c3)C(=O)O2)=NS(=O)(=O)c2ccccc21 | > 6.25 | – | –
CCN1C(NC[C@H]2CN(c3ccc(N4CCOCC4)c(F)c3)C(=O)O2)=NS(=O)(=O)c2ccccc21 | > 6.25 | – | –
O=C1O[C@@H](CNC2=NS(=O)(=O)c3ccccc3N2c2ccccc2)CN1c1ccc(N2CCOCC2)c(F)c1 | > 6.25 | – | –
CN1C(NC[C@H]2CN(c3ccc(N4CCSCC4)c(F)c3)C(=O)O2)=NS(=O)(=O)c2ccccc21 | > 6.25 | – | –
CCN1C(NC[C@H]2CN(c3ccc(N4CCSCC4)c(F)c3)C(=O)O2)=NS(=O)(=O)c2ccccc21 | > 6.25 | – | –
O=C1O[C@@H](CNC2=NS(=O)(=O)c3ccccc3N2c2ccccc2)CN1c1ccc(N2CCSCC2)c(F)c1 | > 6.25 | – | –
O=C1O[C@@H](CNS(=O)(=O)c2ccccc2)CN1c1ccc(N2CCOCC2)c(F)c1 | > 6.25 | – | –
O=C1O[C@@H](CNS(=O)(=O)c2ccc(Cl)cc2)CN1c1ccc(N2CCOCC2)c(F)c1 | > 6.25 | – | –
O=C1O[C@@H](CNS(=O)(=O)c2ccc(F)cc2)CN1c1ccc(N2CCOCC2)c(F)c1 | 1 (≈ 2.21 µM) | >100 | < 4.00
Cc1ccc(S(=O)(=O)NC[C@H]2CN(c3ccc(N4CCOCC4)c(F)c3)C(=O)O2)cc1 | > 6.25 | – | –
CC(=O)NC[C@H]1CN(c2ccc(N3CCN(C4=NS(=O)(=O)c5ccccc5N4C)CC3)c(F)c2)C(=O)O1 | 1 (≈ 1.88 µM) | >100 | < 4.00
CCN1C(N2CCN(c3ccc(N4C[C@H](CNC(C)=O)OC4=O)cc3F)CC2)=NS(=O)(=O)c2ccccc21 | 1 (≈ 1.84 µM) | >50 | < 4.30
CC(=O)NC[C@H]1CN(c2ccc(N3CCN(C4=NS(=O)(=O)c5ccccc5N4c4ccccc4)CC3)c(F)c2)C(=O)O1 | 6.25 (≈ 10.5 µM) | >8 | < 4.30
CN1C(NC[C@H]2CN(c3ccc(N4CCN(C(=O)/C=C/c5ccc(-c6ccc(Cl)cc6)o5)CC4)c(F)c3)C(=O)O2)=NS(=O)(=O)c2ccccc21 | > 6.25 | – | –
CCN1C(NC[C@H]2CN(c3ccc(N4CCN(C(=O)/C=C/c5ccc(-c6ccc(Cl)cc6)o5)CC4)c(F)c3)C(=O)O2)=NS(=O)(=O)c2ccccc21 | > 6.25 | – | –
O=C(/C=C/c1ccc(-c2ccc(Cl)cc2)o1)N1CCN(c2ccc(N3C[C@H](CNC4=NS(=O)(=O)c5ccccc5N4c4ccccc4)OC3=O)cc2F)CC1 | > 6.25 | – | –
CC(=O)NC[C@H]1CN(c2ccc(N3CCOCC3)c(F)c2)C(=O)O1 [LINEZOLID] | 2 (≈ 5.93 µM) | – | –
CO[C@H]1/C=C/O[C@@]2(C)Oc3c(C)c(O)c4c(O)c(c(/C=N/N5CCN(C)CC5)c(O)c4c3C2=O)NC(=O)/C(C)=C\C=C\[C@H](C)[C@H](O)[C@@H](C)[C@@H](O)[C@@H](C)[C@H](OC(C)=O)[C@@H]1C [RIFAMPIN] | 0.12 (≈ 0.146 µM) | – | –
